Compound activity as filed in PubChem BioAssay.
Rows were chosen to be rich in hits. Some 2.9% of all compounds tested hit in one or more screens of this group.
AI-2 QS mod – Vibrio harveyi AI-2 quorum sensing modulation; activity change, % at 7.5 µM; Vibrio harveyi JMH597 AI-2 luminescence/OD600 ratio, 9 h; hits give low values; strain lacks LuxN and CqsS sensors; 0 = neutral-control median; 300,000 tested, 0.4% active; in the data active means activity change below about -75%, passing the limit was not always enough; inconclusive means no clear call, values can overlap the other calls;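 further: luminescence divided by OD600 gain over 9 h not by final OD600 alone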
RanGTP-Imp inh – inhibitors of RanGTP-importin-beta interaction, primary screen, biochemical, FRET, CFP-Ran, YFP-importin-beta, homogeneous | cell-free CFP-Ran/YFP-importin-beta FRET ratio | inhibition, % (concentration not given with the values) | 300,000 tested, 1.1% active;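 active means more than half of the replicate wells show a fall in the fluorescence ratio signal beyond about 16%, limit read from the data, passing the limit was not always enough; inconclusive means exactly half of the replicate wells pass the set limit; inactive means fewer than half of replicates pass the limit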
Runt-CBFb FRET – inhibitors of human RUNX1 Runt domain binding to CBFb | Q01196+Q13951 | Cerulean-Runt/Venus-CBFb FRET ratio 530/480, 1 h | inhibition, % at 20 µM | 220,000 tested, 0.46% active;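 active means inhibition over about 50% at 20 µM in the single-dose screen, limit read from the data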
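test system = Cerulean-tagged RUNX1 Runt domain (FRET donor) fusion protein | reagent = Venus-CBFb binding partner, 100 nM | incubation = protein complex preformed 1 h, compound exposure 1 h, room temperature, dark | detection = FRET fluorescence | read-out basis = loss of energy transfer signal | controls = 5 µM unlabeled CBFb as full-inhibition high control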
Wee1 degr inh – human Wee1 degradation inhibition, primary screen. reporter increase, % at 5 µM. HeLa Luc-Wee1K328M stability, luciferase luminescence; 100% = proteasome inhibitor MG132 effect. P30291. 220,000 tested, 1.2% active;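 active means activation above the mean of all tested compounds plus 3 SD, set per screening run, cut at about 8.8% in these data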;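 further: cells exposed to compound for 20 h before luminescence read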
Target sequence (P30291 whole entry K328M): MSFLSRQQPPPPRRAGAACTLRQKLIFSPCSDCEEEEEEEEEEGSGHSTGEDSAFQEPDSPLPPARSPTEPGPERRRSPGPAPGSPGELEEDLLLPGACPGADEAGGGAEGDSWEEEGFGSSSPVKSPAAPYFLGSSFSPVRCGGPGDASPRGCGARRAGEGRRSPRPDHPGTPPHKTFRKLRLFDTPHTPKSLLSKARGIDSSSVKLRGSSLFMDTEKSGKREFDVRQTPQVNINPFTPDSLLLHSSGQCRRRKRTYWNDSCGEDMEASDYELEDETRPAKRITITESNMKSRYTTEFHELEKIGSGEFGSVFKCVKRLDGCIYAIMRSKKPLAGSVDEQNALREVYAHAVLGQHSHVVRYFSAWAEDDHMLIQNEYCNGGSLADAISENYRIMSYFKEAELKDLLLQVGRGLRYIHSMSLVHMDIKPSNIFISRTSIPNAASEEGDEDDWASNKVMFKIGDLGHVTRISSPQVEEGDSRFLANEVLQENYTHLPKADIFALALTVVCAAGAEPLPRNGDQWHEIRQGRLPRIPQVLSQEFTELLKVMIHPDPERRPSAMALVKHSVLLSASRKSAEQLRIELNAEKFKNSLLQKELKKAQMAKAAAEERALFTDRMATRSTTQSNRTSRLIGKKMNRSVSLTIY
Runt-SMMHC FRET – blocks binding of human RUNX1 Runt domain to CBFb-SMMHC | Q01196+Q13951 | Cerulean-Runt/Venus-CBFb-SMMHC FRET ratio 530/480, 1 h | inhibition, % at 20 µM | 220,000 tested, 0.74% active | AID 1434;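 active means mean inhibition across duplicate retests at 20 µM reaching about 50%, limit read from the data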;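 further: inhibitors lower the FRET ratio by blocking Runt binding to CBFb-SMMHC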
KLK7 zymogen act – proKLK7 (human) activation, primary screen | 370,000 tested, 0.9% active | purified proKLK7, EDANS-DABCYL substrate fluorescence; 100% is mature enzyme control, 0% vehicle | activation, % at 7 µM;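 active means activation above the mean of all tested compounds plus 3 SD, computed per campaign excluding outliers beyond control limits, cut at about 13% in these data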
KLK7 act conf – confirmation of human kallikrein-7 zymogen activators; shares compounds with KLK7 zymogen act; purified proKLK7, EDANS-DABCYL substrate fluorescence; scaled: vehicle 0, mature enzyme 100; activation, % at 7 µM; 3,200 tested, 68% active; AID 686949;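 active means activation, as change over the incubation, above the mean of all tested compounds plus 3 SD, cut at about 13% in these data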
EDANS-DABCYL int – optically interferes with EDANS-DABCYL signal, flagging KLK7 hits; shares compounds with KLK7 zymogen act; EDANS-DABCYL substrate fluorescence interference, no enzyme, 4 h; solvent 0%, active enzyme control 100%; activation, % at 7 µM; 3,200 tested, 80% active;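 active means activation above the all-compound mean plus 3 SD, ignoring values outside control-based bounds, cut at about 4.8% in these data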;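 further: value is the 4 h activation minus the activation read at time zero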
Hits are given with their value; 0 = inactive; ? = inconclusive; - = no result shown.

SMILES	AI-2 QS mod	RanGTP-Imp inh	Runt-CBFb FRET	Wee1 degr inh	Runt-SMMHC FRET	KLK7 zymogen act	KLK7 act conf	EDANS-DABCYL int
Nc1cccc2c1CN(C1CCC(=O)NC1=O)C2=O (configuration not stated)	-	-	-	-	-	0	-	-
CC(=O)COC(=O)CNC(=O)c1ccc(Br)cc1	0	0	0	0	0	0	-	-
O=C1NC(c2ccccc2O)Nc2ccccc21 (configuration not stated)	0	0	-	-	-	22	0	17
O=C(COC(=O)/C=C/c1ccc([N+](=O)[O-])cc1)NCC1CCCCC1	-	-	-	-	-	0	-	-
CSCCC(NS(=O)(=O)/C=C/c1ccccc1)C(=O)NCCc1ccc(S(N)(=O)=O)cc1 (configuration not stated)	0	0	0	0	0	0	-	-
O=C1Nc2ccc(S(=O)(=O)NCc3ccco3)c3cccc1c23	0	0	-	0	-	28	40	37
COC(=O)c1cc(N=CC2=C(O)CC(C)(C)CC2=O)cc(C(=O)OC)c1	0	0	0	0	0	25	47	45
Cc1ccc(NC(=O)CN2C(=O)S/C(=C\c3cc(C)n(C)c3C)C2=O)cc1	0	0	-	0	0	20	0	0
COc1ccc(OC)c(-c2cc(C(=O)N3CCCc4ccccc43)no2)c1	0	?	0	0	0	0	-	-
COc1cc(OC)cc(C(=O)Nc2nnc(SCC(=O)NCc3ccco3)s2)c1	0	0	-	-	-	0	-	-
COc1ccc(N2C(=O)CC(N3CCN(Cc4ccc5c(c4)OCO5)CC3)C2=O)cc1 (configuration not stated)	0	0	0	0	0	53	0	0
COC(=O)Cc1nnn2c1CC(OC)c1ccccc1-2 (configuration not stated)	-	-	-	-	-	0	-	-
CC(Oc1ccc2cc(-c3ccccc3)c(=O)oc2c1)C(=O)NCC1CCC(C(=O)O)CC1 (configuration not stated)	0	0	-	-	-	64	65	77
Cc1cc(NCC2CCCO2)n2c(nc3ccccc32)c1C#N (configuration not stated)	0	0	0	0	0	16	44	34
Cc1ccc2nc(-c3cc(N)cc(N)c3)oc2c1	0	0	0	0	0	0	-	-
CCOC(=O)c1[nH]c2ccc(Br)cc2c1NC(=O)CCN1CCCCC1	-	-	0	0	0	-	-	-
CCOc1ccc(/C=C(\C)C(=O)c2c(C)cc(C)[nH]c2=O)cc1	0	0	-	-	-	28	0	0
CCN(CC(=O)Nc1ccc(N2CCOCC2)cc1)CC(=O)NC(C)(C)C	0	0	0	0	0	0	-	-
O=C(NC1CC1)c1ccc(CS(=O)c2ccc(Br)cc2)o1 (configuration not stated)	0	0	-	-	-	0	-	-
CC(C)Cn1c(N)c(C(=O)COC(=O)c2ccncc2)c(=O)n(C)c1=O	0	0	0	0	0	0	-	-
O=c1c(-c2ccccc2)nc2ccccc2n1C(c1ccccn1)c1nc2ccccc2[nH]1 (configuration not stated)	-	-	-	-	-	0	-	-
C[C@@H]1CN([C@H](C)CO)C(=O)c2cc(NS(=O)(=O)c3ccccc3)ccc2O[C@@H](C)CCCCO[C@@H]1CN(C)Cc1ccc(Cl)c(Cl)c1	-	-	-	-	-	0	-	-
CCOc1ccc(OCCSc2nnnn2C2CCCCC2)cc1	0	0	0	0	0	0	-	-
O=c1nc2n(CCO)c3ccccc3cc-2c(=O)[nH]1	-	-	-	-	-	18	48	54
Cc1ccc(S(=O)(=O)Nc2ccccc2C(=O)N2CCCCC2C)c(C)c1NS(C)(=O)=O (configuration not stated)	-	0	-	-	-	0	-	-
SMILES	AI-2 QS mod	RanGTP-Imp inh	Runt-CBFb FRET	Wee1 degr inh	Runt-SMMHC FRET	KLK7 zymogen act	KLK7 act conf	EDANS-DABCYL int
Cn1c2nc(=O)[nH]c(=O)c-2cc2ccccc21	-	-	-	-	-	70	67	65
CCOCCCn1c(=NC(C)=O)c(C#N)cc2c(=O)n3ccccc3nc21	0	123	0	0	88	23	0	17
C[C@@H](NC(=O)C[C@H]1CC[C@H]2[C@@H](COc3ccc(NC(=O)Nc4ccccc4)cc3C(=O)N2C)O1)c1ccccc1	-	-	-	-	-	0	-	-
Cc1ccc(NC(=O)CN2C(=O)S/C(=C/c3ccc(-c4cccc(C(=O)O)c4)o3)C2=O)cc1	-	-	0	0	0	0	-	-
CCOC(=O)C1CCCCN1C(=O)CCn1nnnc1CN1CCOCC1 (configuration not stated)	0	0	-	-	-	0	-	-
N#Cc1c(N)c(C(=O)c2ccccc2)n2ccccc12	0	0	-	-	-	0	-	-
CCCOc1ccc(C(=O)N2CCC(Oc3cccnc3)CC2)cc1	-	-	-	-	-	0	-	-
COCCCNC(=O)C[C@H]1C[C@H](C(=O)N2CCCCC2)[C@@]2(CCc3ccccc3)c3[nH]c4cc(-c5ccco5)ccc4c3CCN2C1=O	-	-	-	-	-	22	0	0
Cc1ccccc1N(C(=O)Cc1cccs1)C(C(=O)NCC1CCCO1)c1cccnc1 (configuration not stated)	0	0	-	0	0	0	-	-
Cc1c2ccccc2nc2c(F)c(N(C)C)c(F)c(F)c12	0	0	0	0	0	0	-	-
CCC(O)CNC(=O)CCc1nnc(C2(c3ccc(Cl)cc3)CCC2)o1 (configuration not stated)	0	0	0	0	0	0	-	-
COc1ccc(C(=O)/C=C/c2ccc(O)cc2)cc1	0	0	0	0	0	18	0	5.5
CNc1cncc(-c2cccc(NS(C)(=O)=O)c2)n1	-	-	-	-	-	130	45	57
CN1CCN(Cc2cc(=O)oc3ccc(Cl)cc23)CC1	0	0	0	0	0	0	-	-
N#Cc1nc(-c2cccs2)oc1NCCc1ccccc1	0	0	0	0	0	0	-	-
COc1ccc(C2=NCCc3cc(OC)c(OC)cc32)cc1OC	0	0	0	0	0	17	0	11
CCn1c2ccccc2c2cc([N+](=O)[O-])ccc21	0	0	0	0	0	0	-	-
O=c1oc2cc(O)ccc2cc1S(=O)(=O)c1ccccc1	0	133	-	-	-	38	73	67
CNc1cncc(-c2cnn(CC(C)C)c2)n1	-	-	-	-	-	33	72	64
CCOC(=O)C1=C(N)OC2=C(C(=O)CC(C)(C)C2)C1c1ccccc1OC (configuration not stated)	0	0	0	0	0	0	-	-
N#Cc1nc(-c2ccccc2)oc1NCCN1CCCCC1	0	0	0	0	0	40	0	10
Cc1ccc2c(c1)c1c3n2CCN=C3CCC1	0	0	0	0	0	30	0	9.7
CCCN1CCCCC(NC(=O)c2ccc(-c3ccccc3)cc2)C1=O (configuration not stated)	-	-	-	-	-	0	-	-
Cc1ccc(C)c(C2NC(=O)c3ccccc3N2)c1 (configuration not stated)	0	0	0	0	0	36	24	21
COc1cccc2c3c(c(C)nc12)CC(C)O3 (configuration not stated)	0	0	0	0	0	48	0	12
CC(C)(C)C(=O)OC12CCCN(C1)/C(=C/c1cccc(Cl)c1)C2 (configuration not stated)	-	-	-	-	-	0	-	-
